# Assay results as given in ChEMBL document CHEMBL3259629, “Discovery and optimization of piperidyl-1,2,3-triazole ureas as potent, selective, and in vivo-active inhibitors of α/β-hydrolase domain containing 6 (ABHD6)” (J Med Chem, 2013).
# Assays:
# [1] = target: T1, Diacylglycerol lipase-beta (Mus musculus) (UniProt Q91WC9); assay: Inhibition of FP-rhodamine-labelled recombinant mouse DAGLbeta expressed in HEK293T cells at 1 uM preincubated for 30 mins followed by FP-rhodamine labelling measured after 30 mins by gel-based competitive ABPP assay; format: cell-based; settings: HEK-293T
# T1 sequence (whole entry): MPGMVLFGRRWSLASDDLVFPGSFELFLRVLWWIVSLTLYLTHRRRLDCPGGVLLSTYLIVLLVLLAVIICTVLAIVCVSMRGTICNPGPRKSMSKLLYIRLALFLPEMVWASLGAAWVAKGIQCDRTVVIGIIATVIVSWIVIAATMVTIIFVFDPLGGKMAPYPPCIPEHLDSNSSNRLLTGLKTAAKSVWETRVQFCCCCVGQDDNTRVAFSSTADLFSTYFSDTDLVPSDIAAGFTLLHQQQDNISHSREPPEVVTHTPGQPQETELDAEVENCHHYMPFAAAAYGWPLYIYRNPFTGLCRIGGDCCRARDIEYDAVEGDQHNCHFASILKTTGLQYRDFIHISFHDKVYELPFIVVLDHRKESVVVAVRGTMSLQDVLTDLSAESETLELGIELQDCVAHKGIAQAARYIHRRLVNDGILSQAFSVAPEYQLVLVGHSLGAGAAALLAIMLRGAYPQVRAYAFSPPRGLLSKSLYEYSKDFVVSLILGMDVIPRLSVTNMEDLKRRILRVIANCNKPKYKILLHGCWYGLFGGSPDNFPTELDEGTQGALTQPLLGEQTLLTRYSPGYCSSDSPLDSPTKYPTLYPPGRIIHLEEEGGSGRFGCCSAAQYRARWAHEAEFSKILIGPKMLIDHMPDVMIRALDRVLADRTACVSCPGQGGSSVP
# Method in brief: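 Mouse DAGLβ transiently overexpressed in HEK293T. Lysate diluted to 0.3 mg/mL in 50 mM HEPES pH 7.2, 100 mM NaCl, 5 mM CaCl₂, 0.1% Triton X-100, 10% DMSO. Compound preincubated 30 min at 37 °C, then 1 μM probe for 30 min at 37 °C, SDS-PAGE and in-gel fluorescence.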
# [2] = target: Prolyl endopeptidase (Mus musculus) (UniProt Q9QUR6); settings: Neuro2a, 3 nM
# [3] = target: Acyl-protein thioesterase 1 (Mus musculus) (UniProt P97823); settings: Neuro2a, 3 nM
# [4] = target: T2, Acyl-coenzyme A thioesterase 2, mitochondrial (Mus musculus) (UniProt Q9QYR9); settings: Neuro2a, 3 nM
# T2 sequence (whole entry): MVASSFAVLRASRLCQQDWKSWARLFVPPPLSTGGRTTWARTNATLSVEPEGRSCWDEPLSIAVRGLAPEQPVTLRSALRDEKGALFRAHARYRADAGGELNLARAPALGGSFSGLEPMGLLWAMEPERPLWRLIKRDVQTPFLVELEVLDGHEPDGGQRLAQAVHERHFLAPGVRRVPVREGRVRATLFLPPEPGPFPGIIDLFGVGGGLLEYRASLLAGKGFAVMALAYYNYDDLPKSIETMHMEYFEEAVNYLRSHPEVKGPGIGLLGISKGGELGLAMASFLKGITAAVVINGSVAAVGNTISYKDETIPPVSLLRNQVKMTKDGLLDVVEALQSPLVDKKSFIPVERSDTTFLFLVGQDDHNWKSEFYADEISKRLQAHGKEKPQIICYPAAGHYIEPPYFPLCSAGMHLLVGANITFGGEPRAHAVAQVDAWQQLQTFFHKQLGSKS
# [5] = target: T3, Acetylcholinesterase (Mus musculus) (UniProt P21836); settings: Neuro2a, 3 nM
# T3 sequence (whole entry): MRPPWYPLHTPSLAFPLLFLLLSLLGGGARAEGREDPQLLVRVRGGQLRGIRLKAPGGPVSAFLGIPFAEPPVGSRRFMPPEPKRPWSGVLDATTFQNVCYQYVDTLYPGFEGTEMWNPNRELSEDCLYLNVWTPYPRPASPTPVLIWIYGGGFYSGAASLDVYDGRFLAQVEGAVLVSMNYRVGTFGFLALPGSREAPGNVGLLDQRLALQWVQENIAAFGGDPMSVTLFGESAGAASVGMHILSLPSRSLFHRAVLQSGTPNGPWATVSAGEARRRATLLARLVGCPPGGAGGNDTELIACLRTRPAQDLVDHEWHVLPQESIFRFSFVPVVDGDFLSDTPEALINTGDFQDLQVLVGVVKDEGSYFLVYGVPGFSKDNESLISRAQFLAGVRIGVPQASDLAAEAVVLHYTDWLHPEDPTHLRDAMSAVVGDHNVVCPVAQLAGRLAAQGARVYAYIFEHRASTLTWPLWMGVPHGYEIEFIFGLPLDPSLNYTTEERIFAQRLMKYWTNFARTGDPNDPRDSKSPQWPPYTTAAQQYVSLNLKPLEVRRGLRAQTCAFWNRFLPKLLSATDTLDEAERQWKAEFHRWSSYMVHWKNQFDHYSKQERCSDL
# [6] = target: T4, Lysophospholipase-like protein 1 (Mus musculus) (UniProt Q3UFF7); settings: Neuro2a, 3 nM
# T4 sequence (whole entry): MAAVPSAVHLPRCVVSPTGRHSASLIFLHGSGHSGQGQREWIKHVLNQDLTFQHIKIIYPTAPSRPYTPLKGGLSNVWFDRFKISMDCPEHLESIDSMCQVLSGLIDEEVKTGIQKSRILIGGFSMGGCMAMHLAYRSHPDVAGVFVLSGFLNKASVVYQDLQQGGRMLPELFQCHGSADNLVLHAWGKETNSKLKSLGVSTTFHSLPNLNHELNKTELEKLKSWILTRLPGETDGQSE
# [7] = target: Tissue-type plasminogen activator (Mus musculus) (UniProt P11214); settings: Neuro2a, 3 nM
# [8] = target: T5, Phospholipase DDHD1 (Mus musculus) (UniProt Q80YA3); settings: Neuro2a, 3 nM
# T5 sequence (whole entry): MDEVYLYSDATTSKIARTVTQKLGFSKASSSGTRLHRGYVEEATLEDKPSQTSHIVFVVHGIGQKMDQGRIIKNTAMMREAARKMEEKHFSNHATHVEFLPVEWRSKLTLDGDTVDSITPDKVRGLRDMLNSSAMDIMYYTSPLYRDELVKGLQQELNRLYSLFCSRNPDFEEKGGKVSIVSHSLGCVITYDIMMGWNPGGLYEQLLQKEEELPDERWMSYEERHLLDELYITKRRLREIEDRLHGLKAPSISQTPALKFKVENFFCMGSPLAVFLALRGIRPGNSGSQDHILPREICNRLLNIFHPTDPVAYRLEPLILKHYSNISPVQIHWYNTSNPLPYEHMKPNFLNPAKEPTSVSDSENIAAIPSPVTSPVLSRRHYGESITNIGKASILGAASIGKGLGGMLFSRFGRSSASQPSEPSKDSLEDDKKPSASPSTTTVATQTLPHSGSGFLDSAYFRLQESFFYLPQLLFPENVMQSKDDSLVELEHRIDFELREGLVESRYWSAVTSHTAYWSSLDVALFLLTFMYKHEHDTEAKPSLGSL
# Prolyl endopeptidase (Mus musculus), sequence (Q9QUR6 whole entry, looked up): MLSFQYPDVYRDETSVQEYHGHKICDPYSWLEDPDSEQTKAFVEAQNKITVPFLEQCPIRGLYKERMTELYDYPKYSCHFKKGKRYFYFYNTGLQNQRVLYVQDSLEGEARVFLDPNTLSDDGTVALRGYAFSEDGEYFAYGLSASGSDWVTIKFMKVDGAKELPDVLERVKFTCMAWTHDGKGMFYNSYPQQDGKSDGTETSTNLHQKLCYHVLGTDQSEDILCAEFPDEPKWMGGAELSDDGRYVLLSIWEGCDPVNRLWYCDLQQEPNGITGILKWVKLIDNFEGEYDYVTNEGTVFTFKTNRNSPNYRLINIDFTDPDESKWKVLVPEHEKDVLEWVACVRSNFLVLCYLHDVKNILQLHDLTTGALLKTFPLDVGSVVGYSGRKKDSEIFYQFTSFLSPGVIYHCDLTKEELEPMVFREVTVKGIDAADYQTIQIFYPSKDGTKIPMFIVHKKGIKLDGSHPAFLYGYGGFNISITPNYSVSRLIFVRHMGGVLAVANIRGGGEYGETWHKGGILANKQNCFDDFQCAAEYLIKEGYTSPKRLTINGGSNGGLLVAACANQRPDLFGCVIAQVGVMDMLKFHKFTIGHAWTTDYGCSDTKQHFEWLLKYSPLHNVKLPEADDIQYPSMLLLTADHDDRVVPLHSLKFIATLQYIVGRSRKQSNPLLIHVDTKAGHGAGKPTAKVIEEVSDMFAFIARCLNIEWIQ
# Acyl-protein thioesterase 1 (Mus musculus), sequence (P97823 whole entry): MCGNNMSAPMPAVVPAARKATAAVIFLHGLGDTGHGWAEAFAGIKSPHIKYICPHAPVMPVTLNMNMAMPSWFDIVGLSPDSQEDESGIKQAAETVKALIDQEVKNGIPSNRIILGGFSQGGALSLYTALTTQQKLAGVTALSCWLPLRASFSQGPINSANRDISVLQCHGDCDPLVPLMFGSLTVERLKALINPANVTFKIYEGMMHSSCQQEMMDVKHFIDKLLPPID
# Tissue-type plasminogen activator (Mus musculus), sequence (P11214 whole entry): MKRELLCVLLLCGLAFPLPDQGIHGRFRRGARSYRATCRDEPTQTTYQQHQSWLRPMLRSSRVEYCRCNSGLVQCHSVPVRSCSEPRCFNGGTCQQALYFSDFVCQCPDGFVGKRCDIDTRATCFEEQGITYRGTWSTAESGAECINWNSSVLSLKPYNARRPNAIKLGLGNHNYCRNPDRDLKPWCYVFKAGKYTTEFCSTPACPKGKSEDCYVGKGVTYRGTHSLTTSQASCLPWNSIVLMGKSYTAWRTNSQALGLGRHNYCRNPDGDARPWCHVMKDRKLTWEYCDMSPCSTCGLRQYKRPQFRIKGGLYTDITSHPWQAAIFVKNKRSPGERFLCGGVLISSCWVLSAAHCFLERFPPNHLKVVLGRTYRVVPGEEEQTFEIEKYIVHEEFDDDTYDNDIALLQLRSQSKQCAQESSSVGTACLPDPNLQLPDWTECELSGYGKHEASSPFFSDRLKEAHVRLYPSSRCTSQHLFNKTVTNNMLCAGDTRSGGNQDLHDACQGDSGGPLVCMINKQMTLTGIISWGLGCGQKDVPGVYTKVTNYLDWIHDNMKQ
SMILES,inhibition [1] [%],inhibition [2] [%],inhibition [3] [%],inhibition [4] [%],inhibition [5] [%],inhibition [6] [%],inhibition [7] [%],inhibition [8] [%]
O=C(N1CCCCC1c1ccccc1)n1cc(-c2ccc(-c3cccc(CO)c3)cc2)nn1 (racemic),0,< 50,< 50,< 50,< 50,< 50,< 50,< 50
O=C(c1cccc(-c2ccc(-c3cn(C(=O)N4CCCCC4c4ccccc4)nn3)cc2)c1)N1CCCCC1 (racemic),0,< 50,< 50,< 50,< 50,< 50,< 50,< 50
O=C(O)c1cccc(-c2ccc(-c3cn(C(=O)N4CCCCC4Cc4ccccc4)nn3)cc2)c1 (racemic),50,< 50,< 50,< 50,< 50,< 50,< 50,< 50
